Here are results for ten molecules from ChEMBL document CHEMBL5034012, “Procainamide-SAHA Fused Inhibitors of hHDAC6 Tackle Multidrug-Resistant Malaria Parasites” (J Med Chem, 2021).

SMILES strings stand for the structures. Activity calls are given as the source filed them. The rule behind the calls is not given here.

The IC50 is the concentration at which inhibition is half-maximal. A word on the inhibition: it is the change of the read-out against control, counted positive when it falls.

The subject of assay [1] is HepG2. The experiment in a line: cells. It is filed as functional, cell-based. Particulars: Homo sapiens, HepG2, 72 h.
Assay [2] has as its system Plasmodium falciparum. The experiment in a line: Antiplasmodial activity against asynchronous asexual culture of Plasmodium falciparum NF54 assessed as parasite growth inhibition. It is filed as functional, organism-based. In outline: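 Asynchronous asexual NF54 cultures exposed to 7-point, 2-step serial dilutions starting at 500nM. DHA served as positive control, DMSO as negative. IC50 interpolated from three independent experiments run in triplicate.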

In assay [3] the test system is HL-60. In words: cells. In kind it is functional, cell-based. Particulars: Homo sapiens, HL-60, 72 h.
The target of assay [4] is Histone deacetylase. In words: Inhibition of human HDAC using human HeLa cell nuclear extract measured after 60 mins by fluorescence assay. In kind it is tissue-based.
Assay [5] concerns the target Histone deacetylase (Homo sapiens) (UniProt Q13547+O15379+Q9UBN7+Q92769+Q9UQL6+Q8WUI4+Q9BY41+Q96DB2+P56524+Q9UKV0+Q969S8). In words: Inhibition of human HDAC using human HeLa cell nuclear extract 1 uM by fluorescence assay. In outline:
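HeLa nuclear extract (3x10⁻³mg) incubated with compound and 43 µM Tosyl-Gly-Pro-Lys(Ac)-AMC. Buffer: 25mM Tris-HCl pH 8, 140mM NaCl, 3mM KCl, 1mM MgCl₂. Run 45 min at 37°C, then trypsin (1mg/mL) 15min at RT, then ethanol. AMC fluorescence read at ex 380/em 460nm. Background subtracted; data normalized to DMSO. Duplicates in ≥2 independent experiments.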

In assay [6] the test system is Plasmodium falciparum. The experiment in a line: Antiplasmodial activity against Plasmodium falciparum NF54 late stage IV-V gametocytes assessed as reduction in number of exflagellation centers in at 1 uM treated for 72 hrs. In kind it is functional, organism-based. In outline: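 Synchronous gametocytes induced; asexual forms removed with N-acetyl glucosamine for 5 days. Day-9 stage IV-V gametocytes, about 1% gametocytemia at 2% hematocrit, treated 72h at 10, 5, 1 or 0.5 µM against 0.1% DMSO. Then washed and recultured with daily medium changes. […], pelleted cells mixed 1:1 with human serum. Exflagellation centers counted over ≥10 fields at 40× within one hour. Two independent experiments; one-way ANOVA.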

Assay [7] concerns Plasmodium falciparum. In words: Antiplasmodial activity against Plasmodium falciparum stage IIb-III gametocytes assessed as abnormal morphology by measuring rounded/swollen at highest concentration measured after 72 hrs using Geimsa staining based assay. In kind it is functional. In outline:
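Day-4 stage IIb-III gametocytes (asexuals removed by N-acetyl glucosamine), about 1% gametocytemia at 2% hematocrit, treated 72h at 10, 5, 1 or 0.5 µM against 0.1% DMSO. Then washed and recultured with daily medium changes. Morphology and parasitemia scored daily on Giemsa-stained thin smears.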

Assay [8] relates to Plasmodium falciparum. In words: Antiplasmodial activity against Cambodian multidrug-resistant Plasmodium falciparum isolate incubated for 96 hrs measured by SYBR Green 1 assay. It is filed as functional, organism-based. In outline:
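Cambodian isolates chosen by multidrug-resistance pattern, 10 per resistance type. Ring-synchronized cultures at 2% hematocrit and 1% starting parasitemia; 11-point 2-step dilutions from 500nM; 96h incubation, then SYBR-green I read-out. Mefloquine and monodesethylamodiaquine served as positive controls. Triplicate wells, one biological replicate per isolate.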

For assay [9], the system named is Plasmodium falciparum. In words: Antiplasmodial activity against synchronized ring stage Plasmodium falciparum 3D7 assessed as parasite reduction over one cycle upto 48 hrs at 10 times IC50 concentration. Particulars: time hrs <=48. It is filed as functional. In outline: (§1)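 3D7 culture of mostly rings exposed to drug for 6, 24, 48, 72 or 96h. Then washed, serially diluted 1/3 in fresh RBC and grown 3 weeks. Growth read by SYBR-green I. Number of wells with growth used to back-calculate viable parasites at each time point and derive growth parameters. One experiment, run in duplicate.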

Assay [10] relates to Plasmodium falciparum. The experiment in a line: Antiplasmodial activity against Plasmodium falciparum 3D7 assessed as time to kill initial parasite load at 10 times IC50 concentration. It is filed as functional. In outline: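 Parasite reduction rate assay on 3D7 cultures containing mostly rings, with DHA and pyrimethamine as references. Exposure windows of 6, 24, 48, 72 and 96h; cells then washed, serially diluted 1/3 in fresh RBC and grown 3 weeks before SYBR-green I read-out. Number of wells with growth gives viable parasites per time point, per Sanz et al. One experiment in duplicate.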

Assay [11] has as its system Plasmodium falciparum. The experiment in a line: Antiplasmodial activity against synchronized ring stage Plasmodium falciparum 3D7 assessed as parasite reduction rate in lag phase by measuring time required to achieve maximum speed of action at 10 times IC50 concentration. In kind it is functional. In outline:
as §1

Assay [12] has as its system HL-60. The experiment in a line: Cytotoxicity against human HL-60 cells assessed as inhibition of cell proliferation at 10 uM measured after 72 hrs by ATPlite assay. In kind it is functional. In outline: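 Cells exposed to compound for 72h; viability read by ATPlite. DMSO control. Technical triplicates, at least two biological replicates. IC50 interpolated from the curves.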

For the molecule `CCC(CC)CCNC(=O)c1ccc(NC(=O)CCCCCCC(=O)NO)cc1`, the half-inhibitory concentration (IC50) is greater than 100000 nM in assay [1], greater than 500 nM in assay [2] and greater than 10000 nM in [3].

For the molecule `CCN(CC)c1ccc(NC(=O)CCCCCCC(=O)NO)cc1`, the half-maximal inhibitory concentration (IC50) in [1] is 2400 nM; in assay [2], 239 nM; in assay [3], 2700 nM; in [4], 210 nM.

Take `CCN(CC)CCNC(=O)c1ccc(NC(=O)CCCCC(=O)NO)cc1`: in assay [2], the IC50 was determined as 410 nM. Moreover, in assay [5], the inhibition worked out at 60%.

For the molecule `O=C(CCCCCCC(=O)Nc1ccccc1)NO` [VORINOSTAT], in [6], the outcome was inactive. For the same molecule, the Activity entry in [7] is “<=90%”.

Molecule `CCNCc1cc(Nc2ccnc3cc(Cl)ccc23)ccc1O` [DESETHYL AMODIAQUINE] showed a half-maximal inhibitory concentration (IC50) in [8] of 89 nM.

With `C[C@H]1[C@@H](O)O[C@@H]2O[C@@]3(C)CC[C@H]4[C@H](C)CC[C@@H]1[C@@]24OO3` [ARTENIMOL], the concentration for half-maximal inhibition (IC50) in assay [2] was 3 nM. In [9], the “log(activity)” value is listed as 5.12. Further, in [10], the LT99.9 was found to be 21.2 h. The Time in assay [11] worked out at 0 h.

Regarding `CCN(CC)CCCNC(=O)c1ccc(NC(=O)CCCCCCC(=O)NO)cc1`, the half-inhibitory concentration (IC50) in assay [1] amounted to 8200 nM; in [2], 64 nM; in [3], 34000 nM; in [4], 160 nM.

With `CC(C)(C)OC(=O)N1CCC(NC(=O)c2ccc(NC(=O)CCCCCCC(=O)NO)cc2)CC1`, the results for the IC50 in [1], in assay [2] and in [3] were 150000 nM, 467 nM and 2500 nM, respectively.

Take `CCc1nc(N)nc(N)c1-c1ccc(Cl)cc1` [PYRIMETHAMINE]: the “log(activity)” value in assay [9] is recorded as 3.57. Besides, the LT99.9 in assay [10] was 44.1 h. Also, in [11], the Time was 24 h.

As to `O=C(CCCCCCC(=O)Nc1ccc(C(=O)NCCN2CCOCC2)cc1)NO`, the inhibition at 10 µM in assay [12] came out at 40%. For the same molecule, the concentration for half-maximal inhibition (IC50) in [1] came out at 26000 nM; in assay [2], 341 nM; in [4], 230 nM.
